Data on twelve molecules can be found in ChEMBL document CHEMBL1123537, “Carbocyclic analogues of 5-halocytosine nucleosides” (1986).

Converted amounts (≈) assume the structure as drawn.

Assay [1] relates to MDCK. The experiment in a line: Compound was tested for antiviral activity against influenza virus (Ao) in MDCK cells. Type of assay: functional, Canis lupus familiaris. Put shortly: (§1)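 MDCK monolayers were infected at 32 CCID50 per well, in triplicate, with seven serial half-log10 compound dilutions spanning cytotoxic to noncytotoxic levels. Media were reinforced BME or MEM with 2% FBS, or MEM with trypsin (15 or 10 μg/mL). Plates were held 4–5 days at 37 °C, CPE was scored 0–4, and VR, ratio to ribavirin VR, and MIC50 were derived.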

The test system of assay [2] is MDCK. The experiment in a line: (§2) Compound was tested for its potency against influenza virus (Ao) in MDCK cells. In kind it is functional. The following applies: Canis lupus familiaris. An outline of the steps:
as §1

Assay [3] is described as follows: Ratio of the VR of the C-cytosine nucleoside to the VR of ribavirin. In kind it is functional. An outline of the steps:
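Influenza A (A0/PR/8/34 in MDCK; A2/Aichi/2/68 in primary rhesus monkey kidney) CPE-inhibition in monolayers with various media (reinforced BME or MEM plus serum, or trypsin-containing MEM). Triplicate wells at 32 CCID50/well, seven serial half-log10 concentrations spanning cytotoxic to noncytotoxic, 37 °C 4 or 5 days. CPE scored 0–4 microscopically; VR by modified Ehrlich method, divided by concurrent ribavirin VR.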

The test system of assay [4] is Vero. The experiment in a line: Compound was tested for its potency against Herpes Simplex Virus-2 (MS strain) in vero cells (african green monkey kidney cells). In kind it is functional. The following applies: Chlorocebus sabaeus.
Assay [5] deals with Vero. The experiment in a line: Compound was tested for antiviral activity against Herpes Simplex Virus-2(MS strain) in vero cells (african green monkey kidney cells). In kind it is functional, Chlorocebus sabaeus.
Assay [6] has as its system Epidermoid carcinoma cell line. The experiment in a line: Compound was tested for its antiviral activity against Herpes Simplex Virus-1(HF strain) in human epidermoid carcinoma cells (H.Ep.-2) measured as virus rating (VR). Type of assay: functional. An outline of the steps: (§3)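 […] HSV-1 strain HF in human H.Ep.-2 monolayers (MEM, 5% calf serum growth, 2% FBS maintenance), 32 CCID50/well, in triplicate wells. Seven compound concentrations in half-log10 steps were used, cytotoxic to noncytotoxic. Plates were kept at 37 °C for 4 or 5 days; microscopic CPE was scored 0 (none) to 4 (100%) and a virus rating was calculated from the scores, with ara-A as positive control.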

The subject of assay [7] is MDCK. The assay is described as §2. Type of assay: functional, Canis lupus familiaris. An outline of the steps: as §1
The species named for a further assay is Oryctolagus cuniculus. As to the kind of experiment: Compound was tested for antiviral activity against Herpes Simplex Virus-1 (377 strain) in primary rabbit kidney cells. Type of assay: functional. An outline of the steps:
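Primary rabbit kidney monolayers (MEM; 5% calf serum growth, 2% FBS maintenance) were challenged with HSV-1 E-377 (TK+), 32 CCID50/well, in triplicate. Seven half-log10 dilutions ranged from cytotoxic to noncytotoxic, with cytotoxicity and uninfected controls. After 4–5 days at 37 °C, CPE was scored 0–4 and converted to VR; ara-A ratio and 50% CPE-inhibitory concentration (MIC50) were also determined.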

Assay [8] has as its system Vero. The experiment in a line: C(compound) was tested for antiviral activity against Herpes Simplex Virus-2(MS strain) in vero cells (african green monkey kidney cells). In kind it is functional, Chlorocebus sabaeus.
Assay [9] deals with Epidermoid carcinoma cell line. The experiment in a line: Compound was tested for its potency against Herpes Simplex Virus-1(HF strain) in human epidermoid carcinoma cells. Type of assay: functional. Put shortly: as §3

Turning to `Nc1nc(=O)n(C2CC(CO)C(O)C2O)cc1Br` (centres undefined), the VR with MDCK [1] is given as 1.5. In the assay with MDCK [2], the MIC50 turned out to be 150 µg/mL (≈ 469 µM). Besides, the Ratio in assay [3] was 0.36.
For the molecule `Nc1nc(=O)n(C2CC(CO)C(O)C2O)cc1Cl` (centres undefined), in the assay on MDCK [1], the VR amounted to 0.4. The Ratio in assay [3] stood at 0.1.
`Nc1nc(=O)n([C@@H]2C[C@H](CO)[C@@H](O)[C@@H]2O)cc1I`: in the assay on Vero [4], the MIC50 was determined as 197 µg/mL (≈ 537 µM). Also, the VR in the assay on Vero [5] turned out to be 2.2; in [6] it was 0.
On to `Nc1ccn(C2CC(CO)CC2O)c(=O)n1` (centres undefined), for which the results for the VR (with MDCK [1]; in assay [6]) were 0.1 and 0, respectively.
In the assay on Vero [4], `Nc1nc(=O)n(C2CC(O)C(CO)C2)cc1I` (centres undefined) came in with an MIC50 of 340 µg/mL (≈ 968 µM). Moreover, the VR in the assay with Vero [5] is 1; in assay [6], 0.
As for `Nc1nc(=O)n(C2CC(CO)CC2O)cc1I` (centres undefined), the VR was 0 in the assay with MDCK [1] and 0.5 in the assay on MDCK [7].
With `Nc1nc(=O)n([C@@H]2C[C@H](CO)[C@@H](O)[C@H]2O)cc1I`, the VR in the assay on MDCK [1] turned out to be 0.2; with Vero [5], 0.
As to `Nc1ccn(C2CC(O)C(CO)C2)c(=O)n1` (centres undefined), the VR with MDCK [1] turned out to be 0; in [6], 0; in the assay listed under Oryctolagus cuniculus it was 2.6; in the assay with Vero [8], 1.9. In addition, the MIC50 against Vero [4] is 44 µg/mL (≈ 195 µM); in the assay listed under Oryctolagus cuniculus it was less than 26 µg/mL.
Molecule `Nc1nc(=O)n(C2CC(O)C(CO)C2)cc1Br` (centres undefined) gave an MIC50 in the assay with Vero [4] of 62 µg/mL (≈ 204 µM). Further, the VR amounted to 2.6 in the assay with Vero [5] and 0 in assay [6].
With `Nc1ccn([C@@H]2C[C@H](CO)[C@@H](O)[C@H]2O)c(=O)n1`, the figures for the VR (with MDCK [1]; in the assay with Vero [5]; in assay [6]) were 3.5, 3.2 and 0.8, respectively. Further, the results for the MIC50 (with Vero [4]; against MDCK [2]; in [9]) were 2.4 µg/mL (≈ 9.95 µM), 2.6 µg/mL (≈ 10.8 µM) and 71 µg/mL (≈ 294 µM), respectively. Also, the Ratio in assay [3] came to 0.73.
As to `Nc1ccn([C@@H]2C[C@H](CO)[C@@H](O)[C@@H]2O)c(=O)n1`, the VR in the assay with MDCK [1] is 0.8; with Vero [5], 2.4; in assay [6], 0.6; in the assay listed under Oryctolagus cuniculus, 1.8. The MIC50 was determined as 13 µg/mL (≈ 53.9 µM) in the assay with Vero [4], 312 µg/mL (≈ 1290 µM) against MDCK [2], 95 µg/mL (≈ 394 µM) in assay [9] and 30 µg/mL (≈ 124 µM) in the assay filed under Oryctolagus cuniculus. For the same molecule, the Ratio in [3] came to 0.2.
Molecule `Nc1nc(=O)n(C2CC(O)C(CO)C2)cc1Cl` (centres undefined) registered an MIC50 against Vero [4] of 270 µg/mL (≈ 1040 µM). The molecule further yielded a VR in the assay on Vero [5] of 0.7.
